{"data": "Assay results gathered from unrelated publications", "FGFR1": "Fibroblast growth factor receptor 1 (FGFR1, Homo sapiens, UniProt P11362)", "FGFR1 V561M": "Fibroblast growth factor receptor 1 (FGFR1, Homo sapiens, UniProt P11362, V561M)", "note": "Protocols differ between the studies behind these lines."}
{"Structure (SMILES)": "CN(c1ccnc(CNc2nc(Nc3ccc4c(c3)CC(=O)N4)ncc2C(F)(F)F)n1)S(C)(=O)=O", "target": "FGFR1", "read-out": "cell-free assay", "technique": "competition with immobilised ligand", "tested at": "1 µM", "quantity": "remaining binding", "value": "82%"}
{"Structure (SMILES)": "C=CC(=O)Nc1cccc(-n2nc3c(=O)[nH]nc(N)c3c2-c2oc3ccc(C)cc3c2C)c1", "target": "FGFR1", "read-out": "enzyme activity", "mode": "inhibitor", "technique": "ELISA", "tested at": "10 nM", "quantity": "inhibition", "value": "10.6%"}
{"Structure (SMILES)": "CCOC(=O)c1c(C)[nH]c(/C=C2\\C(=O)Nc3ccccc32)c1C", "target": "FGFR1", "read-out": "cell-free assay", "tested at": "0.5 µM", "quantity": "remaining signal", "value": "78.6%"}
{"Structure (SMILES)": "CN(c1ncccc1CNc1nc(Nc2ccc3c(c2)CC(=O)N3)ncc1C(F)(F)F)S(C)(=O)=O", "target": "FGFR1", "read-out": "enzyme activity", "mode": "inhibitor", "tested at": "1 µM", "quantity": "inhibition", "value": "80.1%"}
{"Structure (SMILES)": "C[C@@H]1CN(c2cc(-c3n[nH]c4ccc(OC5(C)CC5)cc34)ncn2)C[C@H](C)O1", "target": "FGFR1", "read-out": "cell-free assay", "technique": "competition with immobilised ligand", "tested at": "0.1 µM", "quantity": "remaining binding", "value": "100%"}
{"Structure (SMILES)": "COc1cc(/C=C/C(=O)c2ccc(NC3=C(Cl)C(=O)c4ccccc4C3=O)cc2)cc(OC)c1OC", "target": "FGFR1", "read-out": "enzyme activity", "mode": "inhibitor", "technique": "ADP detection", "tested at": "1 µM", "quantity": "inhibition", "value": "> 70%"}
{"Structure (SMILES)": "CC(=O)N1CCC(c2ccc(C(=O)NC3=NCCN3)cc2C(F)(F)F)CC1", "target": "FGFR1", "read-out": "cell-free assay", "technique": "competition with immobilised ligand", "tested at": "1 µM", "quantity": "remaining binding", "value": "100%"}
{"Structure (SMILES)": "CNC(=O)c1cc(Oc2ccc(NC(=O)Nc3ccc(Cl)c(C(F)(F)F)c3)cc2)ccn1", "target": "FGFR1", "read-out": "enzyme activity", "mode": "inhibitor", "tested at": "0.3 µM", "quantity": "inhibition", "value": "69%"}
{"Structure (SMILES)": "Nc1ncnc2occ(-c3ccc(NC(=O)Nc4cc(C(F)(F)F)ccc4F)cc3)c12", "target": "FGFR1", "read-out": "cell-free assay", "tested at": "20 µM", "quantity": "remaining signal", "value": "0.15%"}
{"Structure (SMILES)": "CNCc1ccccc1-c1csc([C@@H](C)Nc2nc(C)nc3cc(OC)c(OC)cc23)c1", "target": "FGFR1", "read-out": "cell-free assay", "technique": "competition with immobilised ligand", "tested at": "1 µM", "quantity": "remaining binding", "value": "100%"}
{"Structure (SMILES)": "C=CC(=O)Nc1cc(Nc2nccc(Nc3cc(Cl)c(F)cc3C(C)(C)O)n2)c(OC)cc1N1CC[C@@H](N(C)C)C1", "target": "FGFR1 V561M", "read-out": "enzyme activity", "mode": "inhibitor", "tested at": "1 µM", "quantity": "inhibition", "value": "1%"}
{"Structure (SMILES)": "COc1cc2ncnc(Nc3ccc(Oc4ccccc4)c(C)c3C)c2cc1OC", "target": "FGFR1", "read-out": "enzyme activity", "mode": "inhibitor", "tested at": "1 µM", "quantity": "inhibition", "value": "-2%"}
{"Structure (SMILES)": "Cc1cc(NC(=O)c2cccc3cc(-c4cccc5[nH]nc(N)c45)ccc23)ccc1F", "target": "FGFR1 V561M", "read-out": "enzyme activity", "mode": "inhibitor", "tested at": "0.1 µM", "quantity": "activity vs control", "value": "92%"}
{"Structure (SMILES)": "CN(c1nccc(-c2cnn3ncccc23)n1)C1CC1", "target": "FGFR1", "read-out": "binding", "tested at": "1 µM", "quantity": "remaining binding", "value": "75%"}
{"Structure (SMILES)": "CCCS(=O)(=O)Nc1ccc(F)c(C(=O)c2c[nH]c3ncc(-c4ccc(Cl)cc4)cc23)c1F", "target": "FGFR1", "read-out": "enzyme activity", "mode": "inhibitor", "tested at": "1 µM", "quantity": "inhibition", "value": "< 10%"}
{"Structure (SMILES)": "C[S+]([O-])c1ccc(-c2nc(-c3ccncc3)c(-c3ccc(F)cc3)[nH]2)cc1 (stereo not drawn)", "target": "FGFR1", "read-out": "cell-free assay", "tested at": "0.5 µM", "quantity": "remaining signal", "value": "90.7%"}
{"Structure (SMILES)": "CSc1nc(C)c(-c2ccnc(Nc3ccc(N4CCOCC4)cc3)c2)[nH]1", "target": "FGFR1", "read-out": "cell-free assay", "mode": "inhibitor", "tested at": "10 µM", "quantity": "inhibition", "value": "26.2%"}
{"Structure (SMILES)": "COc1cc2ncnc(Nc3ccc(F)c(Cl)c3)c2cc1OCCCN1CCOCC1", "target": "FGFR1", "read-out": "cell-free assay", "tested at": "0.5 µM", "quantity": "remaining signal", "value": "96.4%"}
{"Structure (SMILES)": "Cc1cc(NC(=O)c2cccc(S(F)(F)(F)(F)F)c2)cc(-n2ccn3nc(-c4cccnc4)cc23)c1", "target": "FGFR1", "read-out": "cell-free assay", "technique": "competition with immobilised ligand", "tested at": "1 µM", "quantity": "remaining binding", "value": "100%"}
{"Structure (SMILES)": "CCN(CC)CCNC(=O)c1c(C)[nH]c(/C=C2\\C(=O)Nc3ccc(F)cc32)c1C", "target": "FGFR1", "read-out": "cell-free assay", "tested at": "0.5 µM", "quantity": "remaining signal", "value": "66.1%"}
{"Structure (SMILES)": "CSc1cccnc1N1CCN(Cc2nc3ccccc3[nH]2)CC1", "target": "FGFR1", "read-out": "cell-free assay", "technique": "competition with immobilised ligand", "tested at": "1 µM", "quantity": "remaining binding", "value": "100%"}
{"Structure (SMILES)": "O=C1Nc2ccc(Cl)cc2C1=Cc1cc(Cl)c(O)c(Cl)c1", "target": "FGFR1", "read-out": "cell-free assay", "tested at": "0.5 µM", "quantity": "remaining signal", "value": "90.8%"}
{"Structure (SMILES)": "CS(=O)(=O)c1cc(C2(NC(=O)c3cncc4c3cnn4-c3ccc(F)cc3)CC2)ccn1", "target": "FGFR1", "read-out": "cell-free assay", "technique": "competition with immobilised ligand", "tested at": "1 µM", "quantity": "remaining binding", "value": "95%"}
{"Structure (SMILES)": "Clc1ccc(Nc2nnc(Cc3ccncc3)c3ccccc23)cc1", "target": "FGFR1", "read-out": "cell-free assay", "tested at": "0.5 µM", "quantity": "remaining signal", "value": "97.2%"}
{"Structure (SMILES)": "COc1cc(/C=C/C(=O)CC(=O)/C=C/c2ccc(O)c(OC)c2)ccc1O", "target": "FGFR1", "read-out": "enzyme activity", "mode": "inhibitor", "tested at": "1 µM", "quantity": "activity vs control", "value": "102%"}
{"Structure (SMILES)": "Cc1cc(C)c(-n2ccn3nc(-c4cccnc4)cc23)cc1NC(=O)c1cc(C#N)cc(S(F)(F)(F)(F)F)c1", "target": "FGFR1", "read-out": "cell-free assay", "technique": "competition with immobilised ligand", "tested at": "0.1 µM", "quantity": "remaining binding", "value": "85.5%"}
{"Structure (SMILES)": "CC/C(=N\\NC(=O)NCc1cccc(O)c1)c1ccc(O)c(C)c1O", "target": "FGFR1 V561M", "read-out": "enzyme activity", "mode": "inhibitor", "tested at": "0.1 µM", "quantity": "inhibition", "value": "10.8%"}
